Test [1] has as its system PBMC. The experiment in a line: Immunosuppressive activity in anti-CD3/anti-CD28-induced human PBMC after 96 hrs by flow cytometry. It counts as functional, cell-based. In short, it runs like this:
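Healthy-donor PBMCs isolated by Lymphoprep density-gradient centrifugation, held in complete medium at 10⁶ cells/mL. Stimulated with plate-bound anti-CD3 (2 μg/mL) plus soluble anti-CD28 (1 μg/mL) monoclonal antibodies. Incubated 96 h with varying compound concentrations in DMSO (less than 0.025%) or vehicle alone. Proliferation measured by flow cytometry.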
In general terms: Flow cytometry measures light scatter and fluorescence of single cells or particles in a stream.

Test [2] has as its system PBMC. Put plainly: Cytotoxicity against human PBMC after 96 hrs by flow cytometry. It counts as cell-based. In short, it runs like this:
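PBMCs isolated from healthy donors by Lymphoprep density-gradient centrifugation and resuspended in complete medium. Cells at 10⁶ cells/mL incubated without stimulation for 96 h with different concentrations of compound or vehicle alone. Cell survival read by flow cytometry.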

As usually defined, the IC50 is the concentration that inhibits the measured activity by half. A high value points to lower potency.

Structures are written as SMILES. Where only a bound is given, the exact number is not on record here.

As for `CC(=O)OC[C@]12[C@H](OC(C)=O)[C@H](OC(C)=O)[C@@H]3[C@@H](OC(C)=O)[C@@]14O[C@@]3(C)COC(=O)c1cccnc1CC[C@](C)(OC(=O)c1ccoc1)C(=O)O[C@@H]([C@H](OC(=O)c1ccoc1)[C@@H]2OC(C)=O)[C@]4(C)O`, the figures for the IC50 in test [1] and in test [2] were 4.95 µM and 26.4 µM, respectively.
With `CC1(C)O[C@]23[C@H](OC(=O)c4cccnc4)[C@H]1C[C@@H](OC(=O)/C=C\c1ccccc1)[C@]2(CO)[C@@H](OC(=O)c1ccccc1)CC[C@]3(C)O`, the IC50 in test [1] stood at 24.7 µM; in test [2], 57.6 µM.
Turning to `COc1c(C)c2c(c(O)c1C/C=C(\C)CCC(=O)O)C(=O)OC2` [MYCOPHENOLIC ACID], the IC50 was 0.18 µM in test [1] and more than 100 µM in test [2].
For `CC(=O)OC[C@]12[C@H](OC(C)=O)[C@H](OC(C)=O)[C@@H]3[C@@H](OC(C)=O)[C@@]14O[C@@]3(C)COC(=O)c1cccnc1CCC(C)(O)C(=O)O[C@@H]([C@H](OC(C)=O)[C@@H]2OC(C)=O)[C@]4(C)O` (some centres not stated) [ALATUSININE] the same measures were 45.9 µM and 75.7 µM.
As to `CC(=O)OC[C@]12[C@H](OC(C)=O)[C@H](OC(C)=O)[C@@H]3[C@@H](O)[C@@]14O[C@@]3(C)COC(=O)c1cccnc1[C@@H](C)[C@H](C)C(=O)O[C@@H]([C@H](OC(=O)c1ccccc1)[C@@H]2OC(C)=O)[C@]4(C)O`, the IC50 is 32.9 µM in test [1] and 56.3 µM in test [2].
Regarding `CC(=O)O[C@@H]1[C@@H]2[C@@H](OC(C)=O)[C@@]34O[C@@]2(C)COC(=O)c2cccnc2CC[C@](C)(OC(=O)c2ccoc2)C(=O)O[C@@H]([C@H](O)[C@H](O)[C@@]3(CO)[C@@H]1O)[C@]4(C)O`, the IC50 was 8.67 µM in test [1] and more than 100 µM in test [2].

Source of the values: ChEMBL document CHEMBL3352530, “Nitrogen-containing dihydro-β-agarofuran derivatives from Tripterygium wilfordii” (J Nat Prod, 2014).
